High-throughput results: PubChem BioAssay, several laboratories
Sampled rows, rich in hits. Any-hit rate of the full collection: about 3.5%.
MT stabilizer: microtubule stabilizers in HeLa cells; HeLa tubulin immunostaining HCS, 24 h; share of cells brighter than vehicle mean+2SD; % tubulin-high responders, % at 10 µM; 200,000 tested, 0.83% active; AID 2205;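 active = plate Z-score above 3 for both tubulin-high and condensed-nucleus cell shares, with cell loss under 80%, at 10 µM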;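 also: anti alpha tubulin signal scored within the nucleus-defined area of each cell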
Efa HMGR inh: E. faecalis class II HMG-CoA reductase inhibition. 190,000 tested, 0.41% active. inhibition, % at 10 µM. purified E. faecalis HMGR, NADPH absorbance 340 nm kinetic;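 active = inhibition above a set limit, the median over all tested compounds plus 3 SD, cut at about 9.5% in these data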;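 also: enzyme runs in reverse so mevalonate oxidation gives rising NADPH absorbance; 0% = complete reaction with DMSO and 100% = background rate lacking mevalonate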
Yeast lifespan up: yeast lifespan extension; AID 775; S. cerevisiae growth with nicotinamide, OD615; deaD strain in restrictive glucose medium; 130,000 tested, 0.68% active; inhibition of the nicotinamide effect, % at 10 µM;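 active = inhibition above a set limit, placed 3 SD over the median of all compounds, cut at about 26% in these data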;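 also: 0% = nicotinamide-treated wells and 100% = cells grown without nicotinamide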
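Measured by: optical density (absorbance) at 615 nm; System: modified budding yeast, DeaD strain; Medium: restrictive CSMM-D dextrose medium; Timing: 4 h preincubation then 48 h treatment at 30 °C.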
RAM network inh: blocks the yeast RAM network | 190,000 tested, 1.8% active | inhibition, % at 50 µM | AID 868 | S. cerevisiae dse1pr::URA3 reporter, 5-FOA growth OD615, 2 d; analog-sensitive cbk1-as2 kinase mutant strain;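 active = inhibition above a set limit, 3 SD over mean compound inhibition, cut at about 8.4% in these data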;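 also: 0% = DMSO-only wells with no growth and 100% = 10 µM 1-NA-PP1 full growth; inhibition rescues growth on 5-FOA so higher OD means more RAM inhibition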
bCat nuc transl: modulators of beta-catenin nuclear translocation; HeLa beta-catenin nuclear translocation, immunofluorescence imaging; nuclear translocation activity, % at 5 µM; 190,000 tested, 0.3% active; AID 1665;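 active = nuclear translocation activity above 50% at 5 µM, with a well cell count of 50 or more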;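 also: per-cell ratio of nuclear to cytoplasmic median beta-catenin stain intensity; plate controls were DMSO negative control for no effect and GSK-3 inhibitor IX positive control for full effect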
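Signal – beta-catenin immunofluorescence imaging with DAPI · Test system – human HeLa cell line · Dosing – 5 µM primary single dose, 0.1% DMSO, 0.02–20 µM confirmation series · Measure – % activation, nuclear-to-cytoplasmic median beta-catenin signal ratio per cell · Incubation – 24 h compound exposure at 37°C, 5% CO2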
BB579 growth dn: yeast BB579 growth reduction in restrictive medium; inhibition, % at 10 µM; S. cerevisiae BB579 growth, OD615, 48 h; 140,000 tested, 0.51% active;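 active = inhibition above a set limit, 3 SD over the mean compound inhibition, cut at about 44% in these data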
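Assay system – yeast BB579 (DeaD) · Dosing – single compound dose of 10 µM, 0.25% DMSO final · Detection – OD615 turbidity measurement · Buffer or medium – CSMM-D restrictive synthetic medium containing dextrose (glucose) · Benchmarks – positive control amphotericin B 10 µg/mL · Incubation – 48 h exposure, 30 °C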
An asterisk follows results filed as active; · = no result given.

SMILES | MT stabilizer | Efa HMGR inh | Yeast lifespan up | RAM network inh | bCat nuc transl | BB579 growth dn
Cc1ccc(N2CCC(N3CCN(C4CCCCC4)C(CCO)C3)CC2)cc1 (stereo not drawn) | 3 | 3 | · | 0 | 2 | ·
C/C(=N\NC1=N[C@H]2CS(=O)(=O)C[C@H]2S1)c1ccccc1 | · | · | · | · | 1 | ·
COc1ccccc1N1CCN(/N=C/C=C/c2ccccc2[N+](=O)[O-])CC1 | · | · | · | · | 1 | ·
CC(=O)c1c(C)oc2ccc(N(C(C)=O)S(=O)(=O)c3cccc([N+](=O)[O-])c3)cc12 | 1 | -2 | · | 4 | 1 | ·
COc1cc(C2Nc3ccc4ncccc4c3C3=C2C(=O)CCC3)ccc1O (stereo not drawn) | 27* | -1 | -5 | 2 | -2 | -8
Nc1c(C(=O)NCc2ccc3c(c2)OCO3)c2nc3ccccc3nc2n1CCCN1CCOCC1 | 5 | -5 | -25 | 9.8* | 11 | -36
N#C/C(C(=O)NCCc1ccccc1)=C1/N=C(NC(=O)c2cccs2)c2ccccc21 | 12* | -4 | 2 | 5 | 49 | -5
Cc1c(-n2c(SCC(=O)O)nnc2-c2ccccc2Br)c(=O)n(-c2ccccc2)n1C | · | · | · | · | 1 | ·
CC(/C=C/c1ccc(N(C)C)cc1)=N\N=C(/N)SC1CC(=O)N(c2ccc(C(=O)O)cc2)C1=O (stereo not drawn) | 4 | 0 | 3 | 9.8* | 0 | -14
CCSc1nc(O)c(C2OC(=O)c3c2ccc(OC)c3OC)c(=O)n1CC (stereo not drawn) | 6 | -1 | -6 | 0 | -2 | 0
O=C(Nc1nc(-c2ccccn2)cs1)c1cc2ccccc2o1 | 3 | -4 | · | -1 | -2 | ·
Cc1ccc(NC(=O)c2cc(S(=O)(=O)NCCC3=CCCCC3)ccc2F)cc1F | 4 | 1 | -3 | 3 | -3 | -14
Cc1cc(C(=O)NNC(=O)NC(C)C)no1 | · | · | · | · | -1 | ·
CC(C)(C)C(O)(CC#CCN1CCCC1)c1ccccc1 (stereo not drawn) | 2 | -1 | · | 0 | -1 | ·
COc1cc(S(=O)(=O)Nc2ccc(C)cc2)ccc1NC(=O)c1ccncc1 | 3 | -2 | -1 | 1 | -1 | -21
COc1ccc(CCNc2c(C)c(C)nc3ncnn23)cc1 | 30* | -4 | -1 | 0 | 15 | -26
CC(=O)Nc1ccc2c(c1)CCCC2=O | · | · | · | · | 0 | ·
Cc1cccc(NC(=O)c2c(O)c3cccc4c3n(c2=O)CCC4)n1 | 5 | -3 | 74* | 0 | -4 | -72
CCCN1CCC(=NNc2ccc(S(=O)(=O)N(CC)CC)cc2[N+](=O)[O-])CC1 | 14 | -1 | · | -1 | 112* | ·
C=C1c2ccccc2NC(=S)N1Cc1ccc2c(c1)OCO2 | 2 | -6 | · | 3 | 1 | ·
COc1ccc(C2=NOC(COc3ccc4c(C)cc(=O)oc4c3)C2)c(OC)c1 (stereo not drawn) | · | · | · | · | 2 | ·
COc1ccc(-c2oc(NC(=O)CSc3ncn[nH]3)c(C#N)c2-c2ccc(OC)cc2)cc1 | 47* | -5 | -23 | 6 | 0 | -25
O=c1c2ccccc2n(Cc2cccc(F)c2)c(=O)n1C1CCCC1 | 4 | 3 | 7 | 9.3* | 0 | -45
COc1ccc(NCc2nc3ccccc3n2CCOc2ccc(C)cc2)cc1 | 5 | 0 | 5 | 0 | 5 | 92*
COc1ccc(C(=O)NCC(=O)OCC(=O)Nc2cc([N+](=O)[O-])ccc2F)cc1 | 2 | 1 | · | -1 | 6 | ·
SMILES | MT stabilizer | Efa HMGR inh | Yeast lifespan up | RAM network inh | bCat nuc transl | BB579 growth dn
CCOc1ccc2c(c1)-c1c(ssc1=S)C(C)(C)N2C | 11 | 4 | 39* | 8.8* | -10 | -9
COc1ccc(C2C(C(C)=O)=C(C)N=c3s/c(=C\c4cc(C)n(C)c4C)c(=O)n32)c(OC)c1 (stereo not drawn) | 2 | -2 | -6 | 8.4* | -3 | -38
Cc1ccc2nc(Nc3ccccc3)c(/C=N/O)c(=O)n2c1 | 3 | -4 | 27* | 1 | -4 | -23
O=C(N/N=C/c1sc2ccccc2c1O)c1cccc2ccccc12 | 8 | -5 | -4 | 3 | -1 | 91*
S=c1[nH]c2ccccc2o1 | 2 | 3 | · | 2 | 1 | ·
CN(C)CCOc1ccc2ccccc2c1 | 3 | 2 | 1 | 2 | -2 | -42
Cc1cc(NC(=O)CSc2ccc(-c3nc4cc(C)c(C)cc4[nH]3)cn2)no1 | 5 | -6 | -16 | 10* | 3 | -44
CNC(=S)NNC(=O)c1sc2cc(C(F)(F)F)cnc2c1-c1ccccn1 | 2 | 5 | · | 8.6* | 1 | ·
CN(C)/C=C/c1c([N+](=O)[O-])c2ccc(O)cc2n1-c1ccccc1 | · | · | · | · | 0 | ·
CO/N=C\CC(=O)Nc1ccc(Cl)cc1Cl | 10* | -7 | · | 1 | 1 | ·
CCOC(=O)c1ccc(-c2cc(C)no2)[nH]1 | 4 | -1 | -6 | 0 | 2 | -5
O=C(O)CCc1ccc(-c2cccs2)n1CCc1ccccc1 | 3 | -3 | · | 9.5* | -4 | ·
COc1ccc(/C=C/c2cc(=O)c3cc(Cl)ccc3o2)cc1 | 5 | 1 | 0 | 10* | 2 | -43
O=C(Nc1ccc(S(=O)(=O)Nc2ncccn2)cc1)c1ccccc1NS(=O)(=O)c1ccc(Cl)cc1 | · | · | · | · | -1 | ·
CCOC(=O)c1c(NC(=O)Cn2nc(C(F)F)cc2C(F)F)sc(C)c1C | 3 | -4 | -6 | 9.6* | 1 | -23
O=C(N/N=C/c1cc([N+](=O)[O-])ccc1O)C12CC3CC(CC(C3)C1)C2 | 5 | 13* | · | 4 | 4 | ·
O=C(Nc1ccc2c(c1)OCCO2)C(=S)NCc1ccccc1 | 1 | -3 | · | 8.7* | -2 | ·
CC(C)CC(=O)NS(=O)(=O)c1ccc(NS(C)(=O)=O)cc1 | 1 | 7 | · | -1 | -1 | ·
NC(N)=NS(=O)(=O)c1ccc(NC(=S)NC(=O)c2ccc3c(c2)OCO3)cc1 | 2 | 1 | · | 9.1* | 0 | ·
Cc1ccc(OCC(=O)Nc2ccc(N3CCN(C(=O)c4ccco4)CC3)cc2)cc1 | 2 | -8 | · | 3 | 0 | ·
CCCCC#Cc1ccccc1CC(=O)Nc1ccccc1 | 5 | -4 | 7 | 1 | -1 | -11
Cc1ccc(-n2cc(CN3CCC(O)(c4ccccn4)CC3)c(-c3ccc(F)cc3)n2)cc1 | 5 | -7 | · | 0 | -1 | ·
Cc1ccc(-n2nnnc2SCC(=O)NC(C(=O)O)(c2ccccc2)c2ccccc2)cc1C | 3 | 0 | · | 6 | 0 | ·
O=C(NC(=S)NNC(=O)c1cnccn1)c1ccc(Cl)cc1 | · | · | · | · | 1 | ·
O=C(CCc1nnc(CCCCc2ccccc2)o1)NCc1cccc(F)c1 | 2 | -2 | · | 0 | 0 | ·
O=C(NCCCN1CCOCC1)C(=O)N/N=C/c1c2ccccc2cc2ccccc12 | 22* | -7 | -2 | 0 | 5 | -19
O=Cc1ccc(OCc2nnsc2Cl)cc1 | 3 | -5 | · | 2 | 1 | ·
NS(=O)(=O)c1ccc(NC(=O)CSc2nnc(COc3ccccc3Cl)n2C2CC2)cc1 | 2 | -1 | -5 | 9.5* | 4 | -46
CNc1nc(-c2ccccc2)nc(-c2ccc(OC)cc2)c1C#N | 5 | 13* | · | 5 | -1 | ·
